Results on one molecule are retold here after article PMC6127800 (Molecular Pharmaceutics, 2018).

For orientation: tissue uptake means the percentage of the injected dose found per gram of tissue.

Where two headings read alike, the source gives them in different places. Bounds are passed on as bounds.

One data set concerns hPD-L1 and CHO tumors. The data set is described as follows: Ex vivo biodistribution of [68Ga]WL12 in hPD-L1 and CHO tumor model. Set-up: species or system mice. As to conditions: 120 min. The method in brief: (§1)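 Female NSG mice, 6–8 weeks old, carried s.c. CHO cells stably expressing human PD-L1 and parental CHO cells (10 × 10^6, opposite upper flanks), used at 200−500 mm3. Radiotracer was given i.v. at 25 μCi, with tissues taken at 15, 60 and 120 min (n = 3). Blocking (n = 2) used 50 μg unlabeled peptide s.c. 60 min pre-tracer. %ID/g was decay-corrected against triplicate 68Ga standards; tumor-to-blood and tumor-to-muscle ratios were derived.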

Assay in data set [1]: as above
Also noted: species or system mice. The note with it: female, NSG, mouse, iv, 25 uCi, total radioactivity. The method in brief: as §1

Data set [2] is classed as in vivo, mice. The note with it: female, NSG, mouse, iv, 25 uCi, total radioactivity.
Data set [3] concerns MDAMB231 and SUM149 tumors. Format: in vivo, mice. As to conditions: 60 min; 50 μg WL12 s.c. 60 min before tracer, n = 2.

Take `CCCC[C@H]1C(=O)N(C)[C@@H](CCCC)C(=O)N[C@@H](CCCNC(=O)CCC(C(=O)O)N2CCN(CC(=O)O)CCN(CC(=O)O)CCN(CC(=O)O)CC2)C(=O)N[C@H](C(=O)NCC(N)=O)CSCC(=O)N[C@@H](Cc2ccc(O)cc2)C(=O)N(C)[C@@H](C)C(=O)N[C@@H](CC(N)=O)C(=O)N2CCC[C@H]2C(=O)N[C@@H](Cc2c[nH]cn2)C(=O)N[C@@H](CC(C)C)C(=O)N2C[C@H](O)C[C@H]2C(=O)N[C@@H](Cc2c[nH]c3ccccc23)C(=O)N[C@@H](CO)C(=O)N[C@@H](Cc2cn(C)c3ccccc23)C(=O)N1C` (stereo partly shown) [[^68Ga]WL12, metal not drawn]: in the data set on hPD-L1 and CHO tumors, the hPD-L1/CHO tumor ratio was 19.7 ± 2.7. The tissue uptake at 1 h came out at 1.33 ± 0.21 %ID/g in data set [1] (CHO tumor); 3.3 ± 0.4 %ID/g in data set [1] (blood); 11.6 ± 3.18 %ID/g in data set [1] (hPD-L1 tumor); 64.7 ± 12.1 %ID/g in data set [1] (kidney); 15.1 ± 7.6 %ID/g in data set [1] (liver); 4.97 ± 0.8 %ID/g in data set [2] (MDAMB231 tumor). Also, the tissue uptake at 1 h in data set [2] (SUM149 tumor) came to 1.9 ± 0.1 %ID/g; in data set [2] (kidney) it was 65.6 ± 3.6 %ID/g; in data set [2] (liver), 11.4 ± 0.7 %ID/g. For the same molecule, the tissue uptake at 2 h in data set [1] (blood) came out at 0.6 ± 0.01 %ID/g; in data set [1] (hPD-L1 tumor), 9.89 ± 1.72 %ID/g; in data set [1] (kidney), 27.7 ± 4.09 %ID/g; in data set [1] (liver), 2.7 ± 0.2 %ID/g. In addition, the tissue to tissue ratio at 2 h was found to be 16 ± 3.4 in data set [1] (hPD-L1 tumor / blood) and 100 ± 61.2 in data set [1] (hPD-L1 tumor / muscle). The tissue to tissue ratio at 1 h in data set [1] (hPD-L1 tumor / muscle) amounted to 59.8 ± 16.5. Besides, in data set [1] (hPD-L1 tumor), the tissue uptake at 0.25 h is 19.4 ± 3.3 %ID/g. Besides, the “reduction in MDAMB231 tumor uptake with blocking dose of WL12” value in data set [3] is over 50%.
